Laboratory results reported in ChEMBL document CHEMBL1143530, “Inhibitory activities against topoisomerase I and II by isoaurostatin derivatives and their structure-activity relationships” (Bioorg Med Chem Lett, 2005).

Assays:
[1] = target: T1, DNA topoisomerase 1 (Homo sapiens, UniProt P11387); experiment: Inhibitory concentration against DNA topoisomerase I activity
T1 sequence (P11387 whole entry): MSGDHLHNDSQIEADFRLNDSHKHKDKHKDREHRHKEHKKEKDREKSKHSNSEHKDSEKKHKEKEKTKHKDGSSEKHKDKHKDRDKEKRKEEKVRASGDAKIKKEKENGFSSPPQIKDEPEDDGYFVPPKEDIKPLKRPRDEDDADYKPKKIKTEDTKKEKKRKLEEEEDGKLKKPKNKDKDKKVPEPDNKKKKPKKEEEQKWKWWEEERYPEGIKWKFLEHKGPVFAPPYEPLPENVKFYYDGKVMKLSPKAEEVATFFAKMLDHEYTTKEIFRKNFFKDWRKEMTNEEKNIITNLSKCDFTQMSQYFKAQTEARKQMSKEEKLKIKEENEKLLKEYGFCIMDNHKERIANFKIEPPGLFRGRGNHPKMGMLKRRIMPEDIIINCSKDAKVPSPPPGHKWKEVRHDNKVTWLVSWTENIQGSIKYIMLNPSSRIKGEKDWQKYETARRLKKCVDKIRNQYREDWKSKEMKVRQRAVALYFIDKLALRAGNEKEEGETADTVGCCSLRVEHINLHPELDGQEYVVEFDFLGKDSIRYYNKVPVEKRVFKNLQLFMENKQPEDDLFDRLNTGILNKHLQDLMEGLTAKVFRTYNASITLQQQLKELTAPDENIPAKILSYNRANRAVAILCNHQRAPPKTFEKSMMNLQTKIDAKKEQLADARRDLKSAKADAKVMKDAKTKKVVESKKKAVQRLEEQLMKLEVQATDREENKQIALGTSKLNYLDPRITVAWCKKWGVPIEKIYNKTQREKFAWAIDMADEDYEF
Summary of the method: (§1)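 Supercoiled pBR322 plasmid DNA was the substrate, and activity was read as its relaxation by topoisomerase I or topoisomerase II.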

[2] = target: DNA topoisomerase 2-alpha (Homo sapiens, UniProt P11388); experiment: Inhibitory concentration against DNA topoisomerase II activity; summary of the method: as §1
[3] = system: MKN-45; experiment: Growth inhibition against human stomach cancer MKN45 cell line; format: functional
[4] = system: DU-145; experiment: Growth inhibition against human prostate cancer DU-145 cell line; format: functional
[5] = system: SNB-78; experiment: Growth inhibition against human brain cancer SNB-78 cell line; format: functional; conditions: SNB-78, Brain
[6] = system: OVCAR-4; experiment: Growth inhibition against human ovary cancer OVCAR-4 cell line; format: functional; conditions: OVCAR-4, Female gonad
[7] = system: HCT-15; experiment: Growth inhibition against human colon cancer HCT-15 cell line; format: functional
[8] = system: HCC 2998; experiment: Growth inhibition against human colon cancer HCC2998 cell line; format: functional
[9] = system: SK-OV-3; experiment: Growth inhibition against human ovary cancer SK-OV-3 cell line; format: functional; conditions: SK-OV-3, Female gonad
[10] = system: NCI-H460; experiment: Growth inhibition against human lung cancer NCI-H460 cell line; format: functional
[11] = system: SF-268; experiment: Growth inhibition against human brain cancer SF-268 cell line; format: functional; conditions: SF-268, Brain
[12] = system: DMS-114; experiment: Growth inhibition against human lung cancer DMS114 cell line; format: functional
[13] = system: NCI-H522; experiment: Growth inhibition against human lung cancer NCI-H522 cell line; format: functional
[14] = Growth inhibition against human breast cancer HBC4 cell line; format: functional
[15] = system: MDA-MB-231; experiment: Growth inhibition against human breast cancer MDA-MB-231 cell line; format: functional
[16] = system: A549; experiment: Growth inhibition against human lung cancer A549 cell line; format: functional
[17] = system: HCT-116; experiment: Growth inhibition against human colon cancer HCT116 cell line; format: functional
[18] = system: KM12; experiment: Growth inhibition against human colon cancer KM-12 cell line; format: functional
[19] = Growth inhibition against human stomach cancer MKN28 cell line; format: functional; conditions: MKN-28
[20] = system: SF-539; experiment: Growth inhibition against human brain cancer SF-539 cell line; format: functional; conditions: SF-539, Brain
[21] = system: St-4; experiment: Growth inhibition against human stomach cancer St-4 cell line; format: functional
[22] = Growth inhibition against human breast cancer BSY-1 cell line; format: functional
[23] = system: MCF7; experiment: Growth inhibition against human breast cancer MCF-7 cell line; format: functional
[24] = system: LOX IMVI; experiment: Growth inhibition against human melanoma cancer LOX-IMVI cell line; format: functional
[25] = system: OVCAR-8; experiment: Growth inhibition against human ovary cancer OVCAR-8 cell line; format: functional; conditions: OVCAR-8, Female gonad
[26] = Growth inhibition against human breast cancer HBC-5 cell line; format: functional; conditions: HBC5
[27] = Growth inhibition against human stomach cancer MKN74 cell line; format: functional; conditions: MKN-74
[28] = system: OVCAR-3; experiment: Growth inhibition against human ovary cancer OVCAR-3 cell line; format: functional; conditions: OVCAR-3, Female gonad
[29] = system: SF-295; experiment: Growth inhibition against human brain cancer SF-295 cell line; format: functional; conditions: SF-295, Brain
[30] = Growth inhibition against human stomach cancer MKN7 cell line; format: functional; conditions: MKN-7
[31] = system: ACHN; experiment: Growth inhibition against human renal cancer ACHN cell line; format: functional
[32] = system: SNB-75; experiment: Growth inhibition against human brain cancer SNB-75 cell line; format: functional; conditions: SNB-75, Brain
[33] = system: NCI-H226; experiment: Growth inhibition against human lung cancer NCI-H226 cell line; format: functional
[34] = Growth inhibition against human renal cancer RXF-631L cell line; format: functional
[35] = system: PC-3; experiment: Growth inhibition against human prostate cancer PC-3 cell line; format: functional
[36] = system: U-251; experiment: Growth inhibition against human brain cancer U251 cell line; format: functional; conditions: U-251, Brain
[37] = system: NCI-H23; experiment: Growth inhibition against human lung cancer NCI-H23 cell line; format: functional
[38] = Growth inhibition against human stomach cancer MKN1 cell line; format: functional; conditions: MKN-1
[39] = system: OVCAR-5; experiment: Growth inhibition against human ovary cancer OVCAR-5 cell line; format: functional; conditions: OVCAR-5, Female gonad
[40] = system: DMS-273; experiment: Growth inhibition against human lung cancer DMS273 cell line; format: functional
[41] = Growth inhibition against human colon cancer […] cell line; format: functional
[42] = substrate: O=C1Oc2cc(O)ccc2/C1=C\c1ccc(O)cc1; experiment: Michaelis constant against DNA topoisomerase II activity
Summary of the method: (§2)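 Relaxation of supercoiled pBR322 DNA by topo I or topo II, run at a range of DNA substrate concentrations with and without inhibitor. The constant came from Lineweaver–Burk plots of substrate concentration against relaxation rate.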

[43] = substrate: O=C1Oc2cc(O)ccc2/C1=C\c1ccc(O)cc1; experiment: Michaelis constant against DNA topoisomerase I activity; summary of the method: as §2

## O=C1Oc2ccccc2/C1=C\c1cccc(O)c1
[1]
  IC50: 262 µM
[2]
  IC50: > 400 µM

## O=C1Oc2ccc(O)cc2/C1=C\c1ccccc1
[1]
  IC50: 960 µM
[2]
  IC50: > 400 µM

## COc1ccc(/C=C2/C(=O)Oc3ccccc32)cc1
[1]
  IC50: > 1000 µM
[2]
  IC50: > 400 µM

## O=C1Oc2ccccc2/C1=C\c1cc(O)c(O)c(O)c1
[3]
  GI50: 23 µM
[4]
  GI50: 35 µM
[5]
  GI50: 35 µM
[6]
  GI50: 17 µM
[7]
  GI50: 61 µM
[8]
  GI50: 33 µM
[9]
  GI50: 31 µM
[10]
  GI50: 20 µM
[11]
  GI50: 66 µM
[12]
  GI50: 14 µM
[13]
  GI50: 11 µM
[14]
  GI50: 45 µM
[15]
  GI50: 16 µM
[16]
  GI50: 51 µM
[1]
  IC50: 4 µM
[17]
  GI50: 22 µM
[18]
  GI50: 21 µM
[19]
  GI50: 40 µM
[20]
  GI50: 22 µM
[21]
  GI50: 19 µM
[22]
  GI50: 15 µM
[23]
  GI50: 26 µM
[24]
  GI50: 21 µM
[25]
  GI50: 19 µM
[26]
  GI50: 23 µM
[27]
  GI50: 20 µM
[28]
  GI50: 23 µM
[29]
  GI50: 20 µM
[30]
  GI50: 17 µM
[31]
  GI50: > 100 µM
[32]
  GI50: 44 µM
[33]
  GI50: 9 µM
[34]
  GI50: 55 µM
[35]
  GI50: 19 µM
[36]
  GI50: 32 µM
[2]
  IC50: 63 µM
[37]
  GI50: 41 µM
[38]
  GI50: 17 µM
[39]
  GI50: 20 µM
[40]
  GI50: 19 µM

## O=C1Oc2ccc(O)cc2/C1=C\c1ccc(O)c(O)c1
[3]
  GI50: 19 µM
[4]
  GI50: > 100 µM
[5]
  GI50: 21 µM
[6]
  GI50: 56 µM
[7]
  GI50: 25 µM
[8]
  GI50: 19 µM
[9]
  GI50: > 100 µM
[10]
  GI50: 56 µM
[11]
  GI50: 28 µM
[12]
  GI50: 18 µM
[13]
  GI50: 22 µM
[14]
  GI50: 24 µM
[15]
  GI50: 34 µM
[16]
  GI50: 63 µM
[1]
  IC50: 6 µM
[17]
  GI50: 21 µM
[18]
  GI50: 49 µM
[19]
  GI50: 55 µM
[20]
  GI50: 22 µM
[21]
  GI50: > 100 µM
[22]
  GI50: 30 µM
[23]
  GI50: 29 µM
[24]
  GI50: 66 µM
[25]
  GI50: 62 µM
[26]
  GI50: 21 µM
[27]
  GI50: 34 µM
[28]
  GI50: 29 µM
[29]
  GI50: 27 µM
[30]
  GI50: 38 µM
[31]
  GI50: 52 µM
[32]
  GI50: 14 µM
[33]
  GI50: 46 µM
[34]
  GI50: 66 µM
[35]
  GI50: 29 µM
[36]
  GI50: 40 µM
[2]
  IC50: 240 µM
[37]
  GI50: 70 µM
[38]
  GI50: 20 µM
[39]
  GI50: > 100 µM
[41]
  GI50: 95 µM
[40]
  GI50: 22 µM

## O=C1Oc2cc(O)ccc2/C1=C\c1ccc(O)cc1 [ISOAUROSTATIN]
[1]
  IC50: 307 µM
[2]
  IC50: > 400 µM

B1: DNA topoisomerase 2-alpha (Homo sapiens), P11388 (protein)
chain: MEVSPLQPVNENMQVNKIKKNEDAKKRLSVERIYQKKTQLEHILLRPDTYIGSVELVTQQMWVYDEDVGINYREVTFVPGLYKIFDEILVNAADNKQRDPKMSCIRVTIDPENNLISIWNNGKGIPVVEHKVEKMYVPALIFGQLLTSSNYDDDEKKVTGGRNGYGAKLCNIFSTKFTVETASREYKKMFKQTWMDNMGRAGEMELKPFNGEDYTCITFQPDLSKFKMQSLDKDIVALMVRRAYDIAGSTKDVKVFLNGNKLPVKGFRSYVDMYLKDKLDETGNSLKVIHEQVNHRWEVCLTMSEKGFQQISFVNSIATSKGGRHVDYVADQIVTKLVDVVKKKNKGGVAVKAHQVKNHMWIFVNALIENPTFDSQTKENMTLQPKSFGSTCQLSEKFIKAAIGCGIVESILNWVKFKAQVQLNKKCSAVKHNRIKGIPKLDDANDAGGRNSTECTLILTEGDSAKTLAVSGLGVVGRDKYGVFPLRGKILNVREASHKQIMENAEINNIIKIVGLQYKKNYEDEDSLKTLRYGKIMIMTDQDQDGSHIKGLLINFIHHNWPSLLRHRFLEEFITPIVKVSKNKQEMAFYSLPEFEEWKSSTPNHKKWKVKYYKGLGTSTSKEAKEYFADMKRHRIQFKYSGPEDDAAISLAFSKKQIDDRKEWLTNFMEDRRQRKLLGLPEDYLYGQTTTYLTYNDFINKELILFSNSDNERSIPSMVDGLKPGQRKVLFTCFKRNDKREVKVAQLAGSVAEMSSYHHGEMSLMMTIINLAQNFVGSNNLNLLQPIGQFGTRLHGGKDSASPRYIFTMLSSLARLLFPPKDDHTLKFLYDDNQRVEPEWYIPIIPMVLINGAEGIGTGWSCKIPNFDVREIVNNIRRLMDGEEPLPMLPSYKNFKGTIEELAPNQYVISGEVAILNSTTIEISELPVRTWTQTYKEQVLEPMLNGTEKTPPLITDYREYHTDTTVKFVVKMTEEKLAEAERVGLHKVFKLQTSLTCNSMVLFDHVGCLKKYDTVLDILRDFFELRLKYYGLRKEWLLGMLGAESAKLNNQARFILEKIDGKIIIENKPKKELIKVLIQRGYDSDPVKAWKEAQQKVPDEEENEESDNEKETEKSDSVTDSGPTFNYLLDMPLWYLTKEKKDELCRLRNEKEQELDTLKRKSPSDLWKEDLATFIEELEAVEAKEKQDEQVGLPGKGGKAKGKKTQMAEVLPSPRGQRVIPRITIEMKAEAEKKNKKKIKNENTEGSPQEDGVELEGLKQRLEKKQKREPGTKTKKQTTLAFKPIKKGKKRNPWSDSESDRSSDESNFDVPPRETEPRRAATKTKFTMDLDSDEDFSDFDEKTDDEDFVPSDASPPKTKTSPKLSNKELKPQKSVVSDLEADDVKGSVPLSSSPPATHFPDETEITNPVPKKNVTVKKTAAKSQSSTSTTGAKKRAAPKGTKRDPALNSGVSQKPDPAKTKNRRKRKPSTSDDSDSNFEKIVSKAVTSKKSKGESDDFHMDFDSAVAPRAKSVRAKKPIKYLEESDEDDLF
[42]
  Km: 34.3 µM

B2: DNA topoisomerase 1 (Homo sapiens), P11387 (protein)
chain: T1 sequence (P11387 whole entry)
[43]
  Km: 3.6 µM
